How the values were obtained:
[1] = Ratio of drug level to raltegravir-glucoronide level in healthy human urine at 400 mg, po Bid coadministered with atazanavir 400 mg, po qd for 1 week by LC-MS/MS analysis; type: ADME, organism-based; conditions: in vivo, 168 h, in the assay text read “po qd” for “po Bid”
Summary of the method: (§1)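 Steady state was reached after 1 week of once-daily raltegravir 400 mg with atazanavir 400 mg in healthy adults. All urine was collected over 24 h after the witnessed dose and combined into 2-h pools. Raltegravir and raltegravir-glucuronide were assayed by LC-MS-MS, and amounts excreted were summed for 0–12 h and 12–24 h.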

[2] = test system: Plasma; experiment: Renal clearance in healthy human assessed as raltegravir-glucoronide at […] coadministered with atazanavir 400 mg, po qd for 1 week by LC-MS/MS analysis; type: ADME, organism-based; conditions: in vivo, 168 h
Summary of the method: (§2)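 Once-daily raltegravir 400 mg with atazanavir 400 mg was given for 1 week, with plasma and urine collected over 24 h and assayed by LC-MS-MS. Clearances were computed noncompartmentally: CL/F = dose/AUC(τ), renal CL = urinary amount/plasma AUC over the same interval, and Fe/F = Ae/(dose/F).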

[3] = Apparent total plasma clearance in healthy human at 400 mg, po Bid coadministered with atazanavir 400 mg, po qd for 1 week by LC-MS/MS analysis; type: ADME, organism-based; conditions: in the assay text read “po qd” for “po Bid”; summary of the method: as §2
[4] = test system: Plasma; experiment: Ctau in healthy human plasma assessed as raltegravir-glucoronide at 400 mg, […] coadministered with atazanavir 400 mg, po qd for 1 week by LC-MS/MS analysis; type: ADME, organism-based; conditions: in vivo, 168 h
Summary of the method: (§3)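 Arm B of a crossover in healthy adults (24–51 y), separated from the other arm by at least 3 days. Subjects took raltegravir 400 mg plus atazanavir 400 mg once daily for 1 week in a semifasted state. Plasma was sampled over 24 h after a witnessed dose. Raltegravir was quantified by LC-MS-MS after acetonitrile protein precipitation, and the glucuronide by negative-mode SRM (m/z 619.1→316.0) with a d3 internal standard. Noncompartmental analysis used the linear trapezoidal rule.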

[5] = Renal clearance in healthy human at 400 mg, po Bid for 1 week by LC-MS/MS analysis; type: ADME, organism-based; conditions: plasma, read-out: CL_renal
Summary of the method: (§4)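 Raltegravir 400 mg was given twice daily for 1 week, with 12-h plasma and urine profiles measured by LC-MS-MS. Apparent oral clearance was dose/AUC over the dosing interval. Renal clearance was the amount excreted in urine divided by plasma AUC over the same interval. Fe/F was Ae/(dose/F), with F unknown.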

[6] = Apparent clearance of oral drug in healthy human assessed as drug excreted unchanged at 400 mg, po […] coadministered with atazanavir 400 mg, po qd for 1 week by LC-MS/MS analysis; type: ADME, organism-based; conditions: in vivo, read-out: Fraction excreted unchanged; summary of the method: as §2
[7] = Cmax in healthy human plasma at 400 mg, po qd coadministered with atazanavir 400 mg, po qd for 1 week by LC-MS/MS analysis
[8] = test system: Homo sapiens; experiment: AUC (0 to tau) in human at 400 mg, po Bid coadministered with atazanavir 400 mg, po qd for 1 week by LC-MS/MS analysis; type: ADME, organism-based, Plasma; conditions: in vivo, 168 h, in the assay text read “po qd” for “po Bid”; summary of the method: as §3
[9] = Drug level in healthy human urine assessed as raltegravir-glucoronide at 400 mg, […] coadministered with atazanavir 400 mg, po qd for 1 week measured at 0-12 hrs post dose by LC-MS/MS analysis; type: ADME, organism-based; conditions: in vivo; summary of the method: as §1
[10] = Drug level in healthy human urine assessed as raltegravir-glucoronide at 400 mg, […] coadministered with atazanavir 400 mg, po qd for 1 week measured at 12 to 24 hrs post dose by LC-MS/MS analysis; type: ADME, organism-based; conditions: in vivo; summary of the method: as §1
[11] = Ctau in healthy human plasma at 400 mg, po qd coadministered with atazanavir 400 mg, po qd for 1 week by LC-MS/MS analysis
[12] = Ctau in healthy human plasma at 400 mg, po Bid for 1 week by LC-MS/MS analysis; type: ADME, organism-based; conditions: read-out: Ctau
Summary of the method: (§5)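 Healthy volunteers (24–51 y) took raltegravir 400 mg twice daily for 1 week in a crossover with at least 3 days between arms, dosing ≥1 h before or 2 h after food. After a witnessed dose, blood was drawn at 1, 2, 4, 8 and 12 h, with meals from 1 h. Plasma was analysed by LC-MS-MS after acetonitrile precipitation, using noncompartmental linear-trapezoidal AUC and log10-transformed geometric means.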

[13] = test system: Plasma; experiment: Ctau in healthy human plasma assessed as raltegravir-glucoronide at 400 mg, po Bid for 1 week by LC-MS/MS analysis; type: ADME, organism-based; conditions: in vivo, 168 h; summary of the method: as §5
[14] = Cmax in healthy human plasma at 400 mg, po Bid for 1 week by LC-MS/MS analysis; type: ADME, organism-based; design: dose 400 mg, route oral; summary of the method: as §5
[15] = Apparent clearance of oral drug in healthy human assessed as drug excreted unchanged at 400 mg, po Bid for 1 week by LC-MS/MS analysis; type: ADME, organism-based; conditions: in vivo, read-out: Fraction excreted unchanged; summary of the method: as §4
[16] = Plasma concentration in healthy human at 400 mg, po qd coadministered with atazanavir 400 mg, po qd for 1 week measured 12 hrs post dose by LC-MS/MS analysis
[17] = test system: Plasma; experiment: Cmax in healthy human plasma assessed as raltegravir-glucoronide at 400 mg, po Bid for 1 week by LC-MS/MS analysis; type: ADME, organism-based; design: dose 400 mg, route oral; conditions: in vivo, 168 h; summary of the method: as §5
[18] = AUC (0 to tau) in healthy human at 400 mg, po Bid for 1 week by LC-MS/MS analysis; type: ADME, organism-based; conditions: plasma; summary of the method: as §5
[19] = Drug level in healthy human urine at 400 mg, po Bid for 1 week measured at 0-12 hrs post dose by LC-MS/MS analysis; type: ADME, organism-based; conditions: in vivo
Summary of the method: (§6)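 Healthy volunteers took raltegravir 400 mg twice daily for 1 week. After the witnessed dose, all urine was collected over 12 h and pooled into 2-h aliquots, then frozen at −70°C. Raltegravir and its glucuronide were measured by LC-MS-MS, and amounts were summed over 0–12 h. Values are geometric means of log10-transformed data.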

[20] = test system: Homo sapiens; experiment: AUC (12 to 24 hrs) in healthy human assessed as raltegravir-glucoronide at 400 mg, po […] coadministered with atazanavir 400 mg, po qd for 1 week by LC-MS/MS analysis; type: ADME, organism-based, Plasma; design: time 12-24 hr, dose 400 mg, route oral; conditions: in vivo; summary of the method: as §3
[21] = test system: Plasma; experiment: Plasma concentration in healthy human assessed as raltegravir-glucoronide at 400 mg, po Bid for 1 week measured 12 hrs post dose by LC-MS/MS analysis; type: ADME, organism-based; conditions: in vivo; summary of the method: as §5
[22] = Drug level in healthy human urine at 400 mg, po Bid coadministered with atazanavir 400 mg, po qd for 1 week measured at 12 to 24 hrs post dose by LC-MS/MS analysis; type: ADME, organism-based; conditions: in vivo, in the assay text read “po qd” for “po Bid”; summary of the method: as §1
[23] = Renal clearance in healthy human at 400 mg, […] coadministered with atazanavir 400 mg, po qd for 1 week by LC-MS/MS analysis; type: ADME, organism-based; conditions: plasma, read-out: CL_renal; summary of the method: as §2
[24] = Ratio of drug level to raltegravir-glucoronide level in healthy human urine at 400 mg, po Bid for 1 week by LC-MS/MS analysis; type: ADME, organism-based; conditions: in vivo, 168 h; summary of the method: as §6
[25] = test system: Plasma; experiment: Cmax in healthy human plasma assessed as raltegravir-glucoronide at 400 mg, […] coadministered with atazanavir 400 mg, po qd for 1 week by LC-MS/MS analysis; type: ADME, organism-based; design: dose 400 mg, route oral; conditions: in vivo, 168 h; summary of the method: as §3
[26] = AUC (0 to12 hrs) in healthy human at 400 mg, po qd coadministered with atazanavir 400 mg, po qd for 1 week by LC-MS/MS analysis; conditions: plasma
[27] = Apparent total plasma clearance in healthy human at 400 mg, po Bid for 1 week by LC-MS/MS analysis; type: ADME, organism-based; summary of the method: as §4
[28] = AUC (12 to24 hrs) in healthy human at 400 mg, po qd coadministered with atazanavir 400 mg, po qd for 1 week by LC-MS/MS analysis; conditions: plasma
[29] = test system: Plasma; experiment: Plasma concentration in healthy human assessed as raltegravir-glucoronide at 400 mg, po […] coadministered with atazanavir 400 mg, po qd for 1 week measured 12 hrs post dose by LC-MS/MS analysis; type: ADME, organism-based; conditions: in vivo; summary of the method: as §3
[30] = Drug level in healthy human urine at 400 mg, po Bid coadministered with atazanavir 400 mg, po qd for 1 week measured at 0-12 hrs post dose by LC-MS/MS analysis; type: ADME, organism-based; conditions: in vivo, in the assay text read “po qd” for “po Bid”; summary of the method: as §1
[31] = Plasma concentration in healthy human at 400 mg, po Bid for 1 week measured 12 hrs post dose by LC-MS/MS analysis; type: ADME, organism-based; summary of the method: as §5
[32] = test system: Homo sapiens; experiment: AUC (0 to12 hrs) in healthy human assessed as raltegravir-glucoronide at 400 mg, po Bid for 1 week by LC-MS/MS analysis; type: ADME, organism-based, Plasma; design: dose 400 mg, time < 12 hr, route oral; conditions: in vivo, 12 h; summary of the method: as §5
[33] = test system: Plasma; experiment: Renal clearance in healthy human assessed as raltegravir-glucoronide at 400 mg, po Bid for 1 week by LC-MS/MS analysis; type: ADME, organism-based; conditions: in vivo, 168 h; summary of the method: as §4
[34] = AUC (0 to12 hrs) in healthy human at 400 mg, po Bid for 1 week by LC-MS/MS analysis; type: ADME, organism-based; design: dose 400 mg, time < 12 hr, route oral; conditions: plasma; summary of the method: as §5
[35] = Drug level in healthy human urine assessed as raltegravir-glucoronide at 400 mg, po Bid for 1 week measured at 0-12 hrs post dose by LC-MS/MS analysis; type: ADME, organism-based; conditions: in vivo; summary of the method: as §6

## Cc1nnc(C(=O)NC(C)(C)c2nc(C(=O)NCc3ccc(F)cc3)c(O)c(=O)n2C)o1 [RALTEGRAVIR]
[1]
  Ratio: 7.81
[2]
  CL_renal: 692 mL/min
[3]
  CL/F: 1100 mL/min
[4]
  Ctau: 8 ng/mL
[5]
  CL renal at 168 h: 55 mL/min
[6]
  dose excreted at 168 h: 3.5%
[7]
  Cmax: 1400 ng/mL
[8]
  AUC: 6080 ng·h/mL
[9]
  Drug uptake: 84.51 mg
[10]
  Drug uptake: 7.03 mg
[11]
  concentration at 168 h: 18 ng/mL
[12]
  concentration at 168 h: 46 ng/mL
[13]
  Ctau: 45 ng/mL
[14]
  Cmax: 1020 ng/mL
[15]
  dose excreted at 168 h: 2.9%
[16]
  concentration at 12 h: 69 ng/mL
[17]
  Cmax: 799 ng/mL
[18]
  AUC tau at 168 h: 3530 ng·h/mL
[19]
  Drug uptake: 11.66 mg
[20]
  AUC: 342 ng·h/mL
[21]
  Cp: 45 ng/mL
[22]
  Drug uptake: 0.41 mg
[23]
  CL renal at 168 h: 39 mL/min
[24]
  Ratio: 7.08
[25]
  Cmax: 458 ng/mL
[26]
  AUC at 12 h: 4660 ng·h/mL
[27]
  CL/F: 1890 mL/min
[28]
  AUC: 875 ng·h/mL
[29]
  Cp: 41 ng/mL
[30]
  Drug uptake: 10.81 mg
[31]
  concentration at 12 h: 46 ng/mL
[32]
  AUC: 3267 ng·h/mL
[33]
  CL_renal: 421 mL/min
[34]
  AUC at 12 h: 3530 ng·h/mL
[35]
  Drug uptake: 82.5 mg

Reference: ChEMBL document CHEMBL1671760, “Pharmacokinetics and pharmacogenomics of once-daily raltegravir and atazanavir in healthy volunteers” (Antimicrob Agents Chemother, 2010)
